Test results taken from ChEMBL document CHEMBL4680134, “Structural optimization of natural product nordihydroguaretic acid to discover novel analogues as AcrB inhibitors” (Eur J Med Chem, 2020).

How the values were obtained:
[1] = molecular target: T1, Multidrug efflux pump subunit AcrB (Escherichia coli (strain K12)) (UniProt P31224); test: Inhibition of AcrB in Escherichia coli BW25113 assessed as potentiation of chloramphenicol induced antibacterial activity by measuring chloramphenicol MIC at 16 ug/ml measured after 18 hrs by checkerboard titration method (reference value: 8 ug/ml); details: dose 16.0 µg/ml
T1 sequence (whole entry): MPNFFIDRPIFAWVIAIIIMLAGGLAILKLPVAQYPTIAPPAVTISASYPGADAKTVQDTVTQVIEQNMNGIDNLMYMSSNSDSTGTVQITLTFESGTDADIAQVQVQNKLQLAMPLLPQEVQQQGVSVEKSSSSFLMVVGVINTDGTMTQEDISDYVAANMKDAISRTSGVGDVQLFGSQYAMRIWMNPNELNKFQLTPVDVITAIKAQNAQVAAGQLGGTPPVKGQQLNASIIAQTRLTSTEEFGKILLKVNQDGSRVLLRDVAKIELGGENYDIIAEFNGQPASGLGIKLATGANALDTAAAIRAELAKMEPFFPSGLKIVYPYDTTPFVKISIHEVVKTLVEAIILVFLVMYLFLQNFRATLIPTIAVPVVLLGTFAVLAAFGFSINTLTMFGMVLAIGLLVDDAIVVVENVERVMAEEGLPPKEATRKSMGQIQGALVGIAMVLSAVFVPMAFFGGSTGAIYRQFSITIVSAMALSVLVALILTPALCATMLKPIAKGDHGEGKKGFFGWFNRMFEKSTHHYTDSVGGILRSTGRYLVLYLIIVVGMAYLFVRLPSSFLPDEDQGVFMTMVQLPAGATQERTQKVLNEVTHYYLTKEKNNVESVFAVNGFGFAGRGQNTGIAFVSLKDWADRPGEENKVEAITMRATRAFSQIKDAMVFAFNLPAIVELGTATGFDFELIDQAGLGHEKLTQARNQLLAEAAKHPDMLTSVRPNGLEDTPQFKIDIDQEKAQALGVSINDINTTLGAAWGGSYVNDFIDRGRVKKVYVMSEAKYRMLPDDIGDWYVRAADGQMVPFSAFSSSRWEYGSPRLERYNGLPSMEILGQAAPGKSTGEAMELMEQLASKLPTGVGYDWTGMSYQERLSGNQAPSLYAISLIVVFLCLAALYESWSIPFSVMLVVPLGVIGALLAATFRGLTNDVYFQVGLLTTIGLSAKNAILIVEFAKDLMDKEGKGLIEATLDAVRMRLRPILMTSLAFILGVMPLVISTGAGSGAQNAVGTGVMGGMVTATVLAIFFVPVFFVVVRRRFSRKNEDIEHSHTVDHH

[2] = Growth inhibition of Escherichia coli BW25113 expressing AcrB at 512 ug/ml after 18 hrs by broth microdilution assay; details: dose 512 µg/ml
Outline: (§1)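 MIC determined by 96-well broth microdilution in E. coli BW25113 expressing AcrB ((+)AcrB) and an isogenic acrB-deleted strain ((-)AcrB). Used to set the compound concentrations for synergy testing that produce no direct antibacterial effect.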

[3] = molecular target: T1, Multidrug efflux pump subunit AcrB (Escherichia coli (strain K12)); test: Inhibition of AcrB in Escherichia coli BW25113 assessed as potentiation of erythromycin induced antibacterial activity by measuring erythromycin MIC at 16 ug/ml measured after 18 hrs by checkerboard titration method (reference value: 64 ug/ml); details: dose 16.0 µg/ml
[4] = molecular target: T1, Multidrug efflux pump subunit AcrB (Escherichia coli (strain K12)); test: Inhibition of AcrB in Escherichia coli BW25113 assessed as potentiation of tetraphenylphosphonium induced antibacterial activity by measuring tetraphenylphosphonium MIC at 16 ug/ml measured after 18 hrs by checkerboard titration method (reference value: 1024 ug/ml); details: dose 16.0 µg/ml
[5] = molecular target: T1, Multidrug efflux pump subunit AcrB (Escherichia coli (strain K12)); test: Inhibition of AcrB in Escherichia coli BW25113 assessed as potentiation of levofloxacin induced antibacterial activity by measuring levofloxacin MIC at 32 ug/ml measured after 18 hrs by checkerboard titration method (reference value: 0.06 ug/ml); details: dose 32.0 µg/ml
[6] = Growth inhibition of Escherichia coli harboring AcrB deletion mutant at 64 ug/ml after 18 hrs by broth microdilution assay; details: dose 64 µg/ml; outline: as §1
[7] = molecular target: T1, Multidrug efflux pump subunit AcrB (Escherichia coli (strain K12)); test: Inhibition of AcrB in Escherichia coli BW25113 assessed as potentiation of chloramphenicol induced antibacterial activity by measuring chloramphenicol MIC at 32 ug/ml measured after 18 hrs by checkerboard titration method (reference value: 8 ug/ml); details: dose 32.0 µg/ml
[8] = tested on: Cell membrane; test: Induction of outer membrane permeabilization in wild type Escherichia coli BW25113 assessed as increase in nitrocefin hydrolysis at 128 ug/ml by spectrophotometry analysis; details: dose 128 µg/ml
Outline: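 Outer-membrane permeability: intact E. coli treated with 10 µM CCCP to block nitrocefin efflux, then exposed to compound. Nitrocefin hydrolysis by periplasmic β-lactamase followed as increasing absorbance at 490 nm over time. Polymyxin B as permeabilizer control, untreated cells as baseline. Duplicate experiments on different days.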

[9] = molecular target: T1, Multidrug efflux pump subunit AcrB (Escherichia coli (strain K12)); test: Inhibition of AcrB in Escherichia coli BW25113 assessed as potentiation of chloramphenicol induced antibacterial activity by measuring chloramphenicol MIC at 64 ug/ml measured after 18 hrs by checkerboard titration method (reference value: 8 ug/ml); details: dose 64.0 µg/ml
[10] = molecular target: T1, Multidrug efflux pump subunit AcrB (Escherichia coli (strain K12)); test: Inhibition of AcrB in Escherichia coli BW25113 assessed as potentiation of erythromycin induced antibacterial activity by measuring erythromycin MIC at 64 ug/ml measured after 18 hrs by checkerboard titration method (reference value: 64 ug/ml); details: dose 64.0 µg/ml
[11] = molecular target: T1, Multidrug efflux pump subunit AcrB (Escherichia coli (strain K12)); test: Inhibition of AcrB in Escherichia coli BW25113 assessed as potentiation of levofloxacin induced antibacterial activity by measuring levofloxacin MIC at 16 ug/ml measured after 18 hrs by checkerboard titration method (reference value: 0.06 ug/ml); details: dose 16.0 µg/ml
[12] = molecular target: T1, Multidrug efflux pump subunit AcrB (Escherichia coli (strain K12)); test: Inhibition of AcrB in Escherichia coli BW25113 assessed as potentiation of tetraphenylphosphonium induced antibacterial activity by measuring tetraphenylphosphonium MIC at 32 ug/ml measured after 18 hrs by checkerboard titration method (reference value: 1024 ug/ml); details: dose 32.0 µg/ml
[13] = molecular target: T1, Multidrug efflux pump subunit AcrB (Escherichia coli (strain K12)); test: Inhibition of AcrB in Escherichia coli BW25113 assessed as potentiation of levofloxacin induced antibacterial activity by measuring levofloxacin MIC at 128 ug/ml measured after 18 hrs by checkerboard titration method (reference value: 0.06 ug/ml); details: dose 128.0 µg/ml
[14] = molecular target: T1, Multidrug efflux pump subunit AcrB (Escherichia coli (strain K12)); test: Inhibition of AcrB in Escherichia coli BW25113 assessed as potentiation of rifampicin induced antibacterial activity by measuring rifampicin MIC at 32 ug/ml measured after 18 hrs by checkerboard titration method (reference value: 16 ug/ml); details: dose 32.0 µg/ml
[15] = molecular target: T1, Multidrug efflux pump subunit AcrB (Escherichia coli (strain K12)); test: Inhibition of AcrB in Escherichia coli BW25113 assessed as potentiation of levofloxacin induced antibacterial activity by measuring levofloxacin MIC at 64 ug/ml measured after 18 hrs by checkerboard titration method (reference value: 0.06 ug/ml); details: dose 64.0 µg/ml
[16] = molecular target: T1, Multidrug efflux pump subunit AcrB (Escherichia coli (strain K12)); test: Inhibition of AcrB in Escherichia coli BW25113 assessed as potentiation of rifampicin induced antibacterial activity by measuring rifampicin MIC at 16 ug/ml measured after 18 hrs by checkerboard titration method (reference value: 16 ug/ml); details: dose 16.0 µg/ml

Compound | MIC [1] [µg/mL] | growth inhibition (GI) [2] | MIC [3] [µg/mL] | MIC [4] [µg/mL] | MIC [5] [µg/mL] | growth inhibition (GI) [6] | MIC [7] [µg/mL] | Activity [8] | MIC [9] [µg/mL] | MIC [10] [µg/mL] | MIC [11] [µg/mL] | MIC [12] [µg/mL] | MIC [13] [µg/mL] | MIC [14] [µg/mL] | MIC [15] [µg/mL] | MIC [16] [µg/mL]
Nc1ccccc1C(=O)NCCc1ccc(O)c(O)c1 | 8 | Non-Toxic | 64 | 1020 | 0.06 | Non-Toxic | 8 | Non-Toxic | 4 | 64 | 0.06 | 1020 | 0.06 | 16 | 0.06 | 16
Nc1cc(N)cc(C(=O)NCCc2ccc(O)c(O)c2)c1 | 8 | Non-Toxic | 64 | 512 | 0.06 | Non-Toxic | 8 | Non-Toxic | 8 | 32 | 0.06 | 512 | 0.06 | 16 | 0.06 | 16
Oc1ccc(CCCCc2cc3cccc4ccc5cccc2c5c43)cc1O | 8 | Non-Toxic | 64 | 512 | 0.06 | Non-Toxic | 8 | Non-Toxic | 8 | 32 | 0.06 | 512 | 0.06 | 16 | 0.06 | 16
Oc1ccc(CCCCc2ccc(Br)cc2)cc1O | 8 | Non-Toxic | 64 | 1020 | 0.06 | Non-Toxic | 8 | Toxic | 8 | 64 | 0.06 | 1020 | 0.06 | 16 | 0.06 | 16
Oc1ccc(CCCCc2ccccc2O)cc1O | 8 | Non-Toxic | 64 | 512 | 0.06 | Non-Toxic | 4 | Non-Toxic | 4 | 64 | 0.06 | 512 | 0.06 | 16 | 0.06 | 16
O=C(NCCc1ccc(O)c(O)c1)c1cc(O)c(O)c(O)c1 | 4 | Non-Toxic | 32 | 1020 | 0.03 | Non-Toxic | 4 | Non-Toxic | 4 | 16 | 0.06 | 512 | 0.03 | 16 | 0.03 | 16
Oc1ccc(CCCCc2ccc(Cl)cc2)cc1O | 16 | Non-Toxic | 64 | 1020 | 0.06 | Non-Toxic | 16 | Toxic | 16 | 64 | 0.06 | 1020 | 0.06 | 16 | 0.06 | 16
